Active and inactive are the calls of the source. No cut-off for these calls is given here.
Tests used:
[1] = tested on: A549; experiment: Growth inhibition of human A549 cells after 72 hrs by MTT assay; assay type: functional, cell-based; conditions: A549, 72 h
Procedure, shortened: (§1)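 MTT colorimetric growth assay. Cells are seeded at 10,000–40,000 cells/mL depending on cell type and allowed to plate for 24 h, then cultured 72 h with or without compound. Formazan from mitochondrial MTT reduction is read spectrophotometrically at 570 nm (reference 630 nm). IC50 is the growth-inhibitory concentration.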

[2] = tested on: PC-3; experiment: Growth inhibition of human PC3 cells after 72 hrs by MTT assay; assay type: functional, cell-based; conditions: PC-3, 72 h; procedure, shortened: as §1
[3] = Growth inhibition of human U373 cells after 72 hrs by MTT assay; assay type: functional, cell-based, U-373MG ATCC; conditions: U373 MG; procedure, shortened: as §1
[4] = tested on: MCF7; experiment: Growth inhibition of human MCF7 cells after 72 hrs by MTT assay; assay type: functional, cell-based; conditions: MCF7, 72 h; procedure, shortened: as §1
[5] = Growth inhibition of human OE21 cells after 72 hrs by MTT assay; assay type: functional, cell-based; conditions: OE21, 72 h; procedure, shortened: as §1
[6] = tested on: SK-MEL; experiment: Growth inhibition of human SK-MEL cells after 72 hrs by MTT assay; assay type: functional, cell-based; procedure, shortened: as §1
[7] = tested on: U-373MG ATCC; experiment: Anticancer activity against human U373 cells assessed as reduction in cell proliferation at 10 uM for 3 days by quantitative video microscopy relative to control; assay type: functional, cell-based
Procedure, shortened: (§2)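 U373 glioblastoma cells filmed by computer-assisted phase-contrast (quantitative videomicroscopy) over three days of culture with or without compound. Cell population growth is judged from morphology: reduced proliferation is taken as cytostatic effect, direct cell killing as cytotoxic effect, and round-shaped cells as cell death. Comparison is against untreated control.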

[8] = tested on: U-373MG ATCC; experiment: Anticancer activity against human U373 cells assessed as cell death at 10 uM for 3 days by quantitative video microscopy; assay type: functional, cell-based; procedure, shortened: as §2
[9] = tested on: U-373MG ATCC; experiment: Cytostatic activity against human U373 cells assessed as increase in mitosis duration at 10 uM after 3 days by quantitative video microscopy relative to control; assay type: functional, cell-based
Procedure, shortened: (§3)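 Human U373 glioblastoma cultures are recorded by quantitative videomicroscopy with or without compound. In-house software scores mitosis duration (min) and mitosis number, with number normalized to initial cell count at t = 0 h. Values are compared with untreated control.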

[10] = tested on: U-373MG ATCC; experiment: Anticancer activity against human U373 cells assessed as reduction in cell proliferation at 5 uM for 3 days by quantitative video microscopy relative to control; assay type: functional, cell-based; procedure, shortened: as §2
[11] = tested on: U-373MG ATCC; experiment: Anticancer activity against human U373 cells assessed as cell death at 5 uM for 3 days by quantitative video microscopy; assay type: functional, cell-based; procedure, shortened: as §2
[12] = tested on: U-373MG ATCC; experiment: Cytostatic activity against human U373 cells assessed as decrease in mitosis duration at 5 uM after 3 days by quantitative video microscopy relative to control; assay type: functional, cell-based; procedure, shortened: as §3

IC50 [1] | IC50 [2] | IC50 [4] | IC50 [6] | SMILES | IC50 [3] | IC50 [5] | Activity [7] | Activity [8] | Activity [9] | Activity [10] | Activity [11] | Activity [12]
> 100 µM | > 100 µM | – | – | COc1ccc(C2CC2C(=O)NNC(=O)c2ccncc2)cc1 (stereo not drawn) | > 100 µM | – | – | – | – | – | – | –
78 µM | > 100 µM | – | – | CC(C)=CCC/C(C)=C/COc1ccc(C2CC2C(=O)NNC(=O)c2ccncc2)cc1 (stereo not drawn) | 84 µM | – | – | – | – | – | – | –
36 µM | 24 µM | 23 µM | 25 µM | CC(C)=CCC/C(C)=C/COc1ccc(C2CC2C(=O)NNc2nncc3ccccc23)cc1 (stereo not drawn) | 9 µM | 9 µM | Active | inactive | Active | – | – | –
> 100 µM | > 100 µM | – | – | CC(C)=CCOc1ccc(C2CC2C(=O)NNC(=O)c2ccncc2)cc1 (stereo not drawn) | > 100 µM | – | – | – | – | – | – | –
82 µM | 81 µM | 69 µM | 67 µM | CC(C)=CCOc1ccc(C2CC2C(=O)NNc2nncc3ccccc23)cc1 (stereo not drawn) | 81 µM | 38 µM | – | – | – | – | – | –
56 µM | 22 µM | 19 µM | 26 µM | CC(C)=CCOc1ccc(C2CC2c2nnc3c4ccccc4cnn23)cc1 (stereo not drawn) | 4 µM | 8 µM | – | – | – | Active | inactive | Active
96 µM | 64 µM | 72 µM | 68 µM | COc1ccc(C2CC2C(=O)NNc2nncc3ccccc23)cc1 (stereo not drawn) | 83 µM | 48 µM | – | – | – | – | – | –
48 µM | 67 µM | 8 µM | 29 µM | O=C(NNc1nncc2ccccc12)C1CC1c1ccc(OCC(F)(F)F)cc1 (stereo not drawn) | 25 µM | 17 µM | – | – | – | – | – | –
> 100 µM | 94 µM | – | – | CCOc1ccc(C2CC2C(=O)NNc2nncc3ccccc23)cc1 (stereo not drawn) | 91 µM | – | – | – | – | – | – | –
66 µM | > 100 µM | – | – | CCOc1ccc(C2CC2c2nnc3c4ccccc4cnn23)cc1 (stereo not drawn) | 44 µM | – | – | – | – | – | – | –
87 µM | 92 µM | 54 µM | 29 µM | O=C(NNc1nncc2ccccc12)C1CC1c1ccc(OC(F)(F)F)cc1 (stereo not drawn) | 85 µM | 42 µM | – | – | – | – | – | –
45 µM | 8 µM | 9 µM | 72 µM | CC(C)=CCC/C(C)=C/COc1ccc(C2CC2c2nnc3c4ccccc4cnn23)cc1 (stereo not drawn) | 63 µM | 5 µM | – | – | – | – | – | –
40 µM | 29 µM | 29 µM | 40 µM | COc1ccc(C2CC2c2nnc3c4ccccc4cnn23)cc1 (stereo not drawn) | 28 µM | 26 µM | – | – | – | – | – | –
43 µM | > 100 µM | – | – | CCOc1ccc(C2CC2C(=O)NNC(=O)c2ccncc2)cc1 (stereo not drawn) | 63 µM | – | – | – | – | – | – | –
56 µM | > 100 µM | – | – | O=C(NNC(=O)C1CC1c1ccc(OC(F)(F)F)cc1)c1ccncc1 (stereo not drawn) | 37 µM | – | – | – | – | – | – | –
37 µM | 49 µM | 37 µM | 57 µM | FC(F)(F)Oc1ccc(C2CC2c2nnc3c4ccccc4cnn23)cc1 (stereo not drawn) | 37 µM | 30 µM | – | – | – | – | – | –
64 µM | 38 µM | 37 µM | 29 µM | FC(F)(F)COc1ccc(C2CC2c2nnc3c4ccccc4cnn23)cc1 (stereo not drawn) | 58 µM | 9 µM | – | – | – | – | – | –
10 µM | 44 µM | 34 µM | 81 µM | O=C(NNC(=O)C1CC1c1ccc(OCC(F)(F)F)cc1)c1ccncc1 (stereo not drawn) | 19 µM | 31 µM | – | – | – | – | – | –

Source: ChEMBL document CHEMBL1156155, “Synthesis and anticancer activity evaluation of 2(4-alkoxyphenyl)cyclopropyl hydrazides and triazolo phthalazines” (Bioorg Med Chem, 2010)
